29 compounds from ChEMBL document CHEMBL5154945, “Discovery and Optimization of Pyrrolopyrimidine Derivatives as Selective Disruptors of the Perinucleolar Compartment, a Marker of Tumor Progression toward Metastasis” (J Med Chem, 2022) can be followed below.

The test system of one data set is PC-3M. Put plainly: Anticancer activity in human PC-3M cells expressing PTB/GFP fusion protein assessed as perinucleolar compartment disassembly and measured after 24 hrs by Hoechst 33342 staining based microscopic method. The class given is functional, cell-based. A digest of the protocol:
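Imaged by high-content microscopy. Nuclei with PNC spots ≥3 and >0 scored positive. PNC prevalence % = PNC-positive nuclei/total nuclei ×100, normalized to DMSO (0% activity) and 0% PNC (−100%). IC50 from concentration-response.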

Data set [1] can be described thus: Cytotoxicity against human PC-3M cells expressing PTB/GFP fusion protein assessed as reduction in ATP level and measured after 24 to 48 hrs by ATPlite luminescence assay. The class given is toxicity, cell-based. Background: ATP-based viability assays read luminescence as a measure of living cells.
A short description of a further data set: in vitro. The conditions noted are these: human, PC-3M cells expressing PTB/GFP fusion protein.
Data set [2] is described as follows: Permeability of the compound at pH 7.4 incubated for 30 mins by UV plate reader based PAMPA assay. The conditions noted are these: for permeability: pampa, pH 7.4, 0.5 h. (PAMPA measures passive passage across an artificial lipid membrane.)
Data set [3] in a line: Microsomal stability in CD1 mouse liver microsomes assessed as half life measured upto 60 mins in presence of NADPH by LC-MS analysis. The conditions noted are these: for t1/2: mouse, microsomes, 1 h; for half-life at 1 h: CD1, mouse, liver microsomes. On the technique in general: Liver microsomes are vesicles of endoplasmic reticulum, rich in cytochrome P450 enzymes.
Data set [4] in a line: Kinetic solubility of compound.

Values joined by “and” are separate entries in the source; they are usually repeats but may differ in a detail not shown here. Equal entries are not always repeated.

`COc1cccc2c1C(=O)c1c(O)c3c(c(O)c1C2=O)C[C@@](O)(C(=O)CO)C[C@@H]3O[C@H]1C[C@H](N)[C@H](O)[C@H](C)O1` [DOXORUBICIN]: the results for the IC50 (with PC-3M (read-out: IC50); in data set [1]) were 860 nM and 660 nM, respectively.

With `CC[C@@]1(O)C(=O)OCc2c1cc1n(c2=O)Cc2cc3ccccc3nc2-1` [CAMPTOTHECIN], the IC50 in the data set with PC-3M (read-out: IC50) is 190 nM; in data set [1] it was 480 nM. For the same compound, the selectivity ratio in the data set “in vitro” came to 2.5.

On to `N=c1c2c(-c3ccccc3)c(-c3ccccc3)n(Cc3ccccc3)c2ncn1C1CCC(=O)CC1`, for which the IC50 in the data set with PC-3M (read-out: pIC50 (converted)) was 302 nM. Moreover, the permeability in data set [2] is on record as > 1000 10^-6 cm/s. Besides, in data set [3], the t1/2 stood at 38.2 min. The solubility (kinetic) (commonly solubility judged after dilution from a stock solution rather than from solid) in data set [4] is 75 µM and 36 µg/mL.

On to `N=c1c2c(-c3ccccc3)c(-c3ccccc3)n(CCc3ccccc3)c2ncn1[C@H]1CC[C@H](O)CC1`, for which, in the data set with PC-3M (read-out: pIC50 (converted)), the IC50 was 339 nM. Besides, in data set [2], the permeability is > 1000 10^-6 cm/s. Further, the half-life (commonly the time in which the quantity being followed falls by half) at 1 h in data set [3] was 120 min. In data set [4], the kinetic solubility was > 132 µM and > 65 µg/mL.

Consider `N=c1c2c(-c3ccccc3)c(-c3ccccc3)n(Cc3ccccc3)c2ncn1C[C@@H]1CCCC[C@H]1O` (relative stereo), for which the IC50 with PC-3M (read-out: pIC50 (converted)) was 2000 nM. Moreover, the permeability in data set [2] is recorded as > 1000 10^-6 cm/s. In data set [3], the t1/2 is listed as 2.4 min.

Take `N#Cc1c(-c2ccccc2)c(-c2ccccc2)n(Cc2ccccc2)c1/N=C/N[C@H]1CC[C@H](O)CC1`: the IC50 in the data set on PC-3M (read-out: IC50) was > 20000 nM. In addition, the permeability in data set [2] is 327.5 10^-6 cm/s. In addition, the t1/2 in data set [3] worked out at 11.2 min.

Consider `CN(C)CCCn1cnc2c(c(-c3ccccc3)c(-c3ccccc3)n2CCc2ccccc2)c1=N`, for which, in the data set on PC-3M (read-out: IC50), the IC50 stood at 12600 nM. In data set [2], the permeability is reported as 294.4 10^-6 cm/s. Also, the t1/2 in data set [3] amounted to 77.9 min.

For `N=c1c2c(-c3ccccc3)c(-c3ccccc3)n(Cc3ccccc3)c2ncn1C[C@@H]1CCCC[C@H]1CO` (relative stereo), the IC50 with PC-3M (read-out: pIC50 (converted)) was 933 nM. Further, in data set [2], the permeability is > 1000 10^-6 cm/s. The t1/2 in data set [3] was 17.4 min.

With `N=c1c2c(-c3ccccc3)c(-c3ccccc3)n(Cc3ccc(S(N)(=O)=O)cc3)c2ncn1CC1CCOCC1`, the IC50 in the data set on PC-3M (read-out: pIC50 (converted)) was 25100 nM. For the same compound, in data set [2], the permeability is given as < 1 10^-6 cm/s. For the same compound, the t1/2 in data set [3] was found to be 8.3 min.

Turning to `N=c1c2c(-c3ccccc3)c(-c3ccccc3)n(Cc3ccccc3)c2ncn1CCO`, in the data set with PC-3M (read-out: pIC50 (converted)), the IC50 is 832 nM. Also, the permeability in data set [2] is > 1000 10^-6 cm/s. Moreover, the t1/2 in data set [3] stood at 25.1 min.

As to `N=c1c2c(-c3ccccc3)cn(Cc3ccccc3)c2ncn1CCO`, the IC50 in the data set on PC-3M (read-out: IC50) was > 20000 nM. The permeability in data set [2] was 1270.9 10^-6 cm/s. Also, the t1/2 in data set [3] is reported as 9.2 min.

`CCOC(CCCn1cnc2c(c(-c3ccccc3)c(-c3ccccc3)n2Cc2ccccc2)c1=N)OCC`: in the data set on PC-3M (read-out: pIC50 (converted)), the IC50 is 23400 nM. Also, in data set [2], the permeability is > 1000 10^-6 cm/s. In data set [3], the t1/2 is on record as 4.3 min.

As to `N=c1c2c(-c3ccccc3)c(-c3ccccc3)n(Cc3ccccc3)c2ncn1[C@H]1CC[C@@H](O)CC1`, the IC50 with PC-3M (read-out: pIC50 (converted)) is 832 nM. Moreover, the permeability in data set [2] is > 1000 10^-6 cm/s. Also, the t1/2 in data set [3] was 52.3 min.

In the case of `N=c1c2c(-c3ccccc3)c(-c3ccccc3)n(Cc3ccc(OC(F)(F)F)cc3)c2ncn1C1CCOCC1`, the IC50 with PC-3M (read-out: pIC50 (converted)) was 955 nM. In data set [2], the permeability is > 1000 10^-6 cm/s. Besides, in data set [3], the t1/2 is reported as 72 min.

In the case of `N=c1c2c(-c3ccccc3)c(-c3ccccc3)n(Cc3ccc(OC(F)(F)F)cc3)c2ncn1[C@H]1CC[C@@H](O)CC1`, the IC50 in the data set with PC-3M (read-out: pIC50 (converted)) was 3390 nM. In data set [2], the permeability is recorded as 1246.89 10^-6 cm/s. The half-life at 1 h in data set [3] was found to be 120 min.

As to `Cc1c(C)n(Cc2ccccc2)c2ncn([C@H]3CC[C@H](O)CC3)c(=N)c12`, in the data set on PC-3M (read-out: IC50), the IC50 was > 20000 nM. For the same compound, in data set [2], the permeability is reported as < 1 10^-6 cm/s. In addition, in data set [3], the half-life at 1 h amounted to 120 min.

As to `COc1ccc(Cn2c(-c3ccccc3)c(-c3ccccc3)c3c(=N)n(CC4CCCO4)cnc32)cc1` (configuration not stated), in the data set on PC-3M (read-out: pIC50 (converted)), the IC50 was 8510 nM. In addition, the permeability in data set [2] is reported as > 1000 10^-6 cm/s. Further, the t1/2 in data set [3] is listed as 9.4 min.

Consider `N=c1c2c(-c3ccccc3)cn(Cc3ccccc3)c2ncn1Cc1ccco1`, for which the IC50 in the data set with PC-3M (read-out: IC50) was > 20000 nM. Moreover, the permeability in data set [2] is given as 1737 10^-6 cm/s. In data set [3], the t1/2 came to 3 min.

As for `COc1ccc(-c2c(-c3ccc(OC)cc3)n(Cc3ccccc3)c3ncn(CC4CCOC4)c(=N)c23)cc1` (configuration not stated), the IC50 in the data set on PC-3M (read-out: IC50) was > 20000 nM. Further, the permeability in data set [2] is reported as > 1000 10^-6 cm/s. For the same compound, the t1/2 in data set [3] was 16.5 min.

Take `N=c1c2c(-c3ccccc3)c(-c3ccccc3)n(Cc3ccccc3)c2ncn1C1CCOCC1`: the figures for the IC50 in the data set with PC-3M (read-out: IC50) and with PC-3M (read-out: pIC50 (converted)) were 320 nM and 316 nM, respectively. Moreover, in data set [2], the permeability is given as > 1000 10^-6 cm/s. In data set [3], the t1/2 is 29.6 min. Further, the kinetic solubility in data set [4] is 18 µM and 8.3 µg/mL.

Regarding `Cc1c(C)n(Cc2ccccc2)c2ncn(CCCO)c(=N)c12`, the IC50 with PC-3M (read-out: IC50) is > 20000 nM. The permeability in data set [2] is listed as 609.3 10^-6 cm/s. In data set [3], the half-life at 1 h worked out at 120 min.

In the case of `CN(C)CCCn1cnc2c(c(-c3ccccc3)c(-c3ccccc3)n2Cc2ccccc2)c1=N`, the IC50 in the data set on PC-3M (read-out: IC50) and in the data set with PC-3M (read-out: pIC50 (converted)) was 12600 nM throughout. The Papp (usually a coefficient for how fast a substance crosses the barrier) at 0.5 h in data set [2] (PAMPA, pH 7.4) amounted to 320 ×10⁻⁶ cm/s. In addition, in data set [3], the half-life at 1 h stood at 120 min.

In the case of `COc1ccc(CCn2cnc3c(c(-c4ccccc4)c(-c4ccccc4)n3Cc3ccccc3)c2=N)cc1OC`, the IC50 in the data set on PC-3M (read-out: IC50) and in the data set on PC-3M (read-out: pIC50 (converted)) was 25100 nM throughout. In addition, in data set [2], the permeability is 1196.9 10^-6 cm/s. Moreover, in data set [3], the t1/2 is 12.1 min.

With `N=c1c2c(-c3ccccc3)c(-c3ccccc3)n(Cc3ccc(OC(F)(F)F)cc3)c2ncn1[C@H]1CC[C@H](O)CC1`, the IC50 in the data set on PC-3M (read-out: pIC50 (converted)) was 631 nM. In data set [2], the permeability is recorded as 1246.89 10^-6 cm/s. For the same compound, in data set [3], the half-life at 1 h came out at 120 min.

Turning to `COc1ccc(Cn2c(-c3ccccc3)c(-c3ccccc3)c3c(=N)n(CC4CCOCC4)cnc32)cc1`, the IC50 in the data set with PC-3M (read-out: pIC50 (converted)) was 9330 nM. In addition, the permeability in data set [2] is listed as 1266.09 10^-6 cm/s. Besides, the t1/2 in data set [3] was determined as 13 min.

As to `COc1ccc(-c2c(-c3ccc(OC)cc3)n(Cc3ccccc3)c3ncn(C4CCOCC4)c(=N)c23)cc1`, in the data set on PC-3M (read-out: IC50), the IC50 is > 20000 nM. Also, the permeability in data set [2] was > 1000 10^-6 cm/s. In addition, the t1/2 in data set [3] was 58.7 min.

On to `N=c1c2c(-c3ccccc3)c(-c3ccccc3)n(Cc3ccccc3)c2ncn1CCCCCO`, for which the IC50 in the data set with PC-3M (read-out: pIC50 (converted)) was 3160 nM. Moreover, the permeability in data set [2] is > 1000 10^-6 cm/s. In data set [3], the t1/2 turned out to be 9 min.

On to `Cc1c(C)n(Cc2ccccc2)c2ncn(C3CCOCC3)c(=N)c12`, for which the IC50 in the data set with PC-3M (read-out: IC50) was > 20000 nM. Besides, in data set [2], the permeability was 1683.3 10^-6 cm/s. Also, the t1/2 in data set [3] was 26.9 min.

In the case of `COc1ccc(Cn2c(-c3ccccc3)c(-c3ccccc3)c3c(=N)n([C@H]4CC[C@H](O)CC4)cnc32)cc1`, in the data set with PC-3M (read-out: pIC50 (converted)), the IC50 is 158 nM. The permeability in data set [2] is listed as > 1000 10^-6 cm/s. The half-life at 1 h in data set [3] amounted to 120 min.
